What was measured:
Plasma [1] = experiment: Tlast in Sprague-Dawley rat plasma at 1 umol/kg, it administered as micronized powder measured up to 24 hrs post dose by electrospray LC-MS analysis; format: ADME, cell-free; settings: inhaled_or_intranasal
How it was run: (§1)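 Sprague-Dawley rats (250−400 g) dosed intratracheally with micronized dry powder blended with coarse lactose, delivered by insufflator under isoflurane anaesthesia. Blood collected in heparinized tubes and spun at 1200g for 15 min. Lung sampled at 0.25, 1, 2, 4, 8, 16 and 24 h, n = 3 per time point.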

[2] = biological target: High affinity cAMP-specific and IBMX-insensitive 3',5'-cyclic phosphodiesterase 8A (Homo sapiens, UniProt O60658); experiment: Inhibition of human recombinant PDE8A1 expressed insect sf9 cells by radiometric assay
Chain of High affinity cAMP-specific and IBMX-insensitive 3',5'-cyclic phosphodiesterase 8A (O60658 whole entry): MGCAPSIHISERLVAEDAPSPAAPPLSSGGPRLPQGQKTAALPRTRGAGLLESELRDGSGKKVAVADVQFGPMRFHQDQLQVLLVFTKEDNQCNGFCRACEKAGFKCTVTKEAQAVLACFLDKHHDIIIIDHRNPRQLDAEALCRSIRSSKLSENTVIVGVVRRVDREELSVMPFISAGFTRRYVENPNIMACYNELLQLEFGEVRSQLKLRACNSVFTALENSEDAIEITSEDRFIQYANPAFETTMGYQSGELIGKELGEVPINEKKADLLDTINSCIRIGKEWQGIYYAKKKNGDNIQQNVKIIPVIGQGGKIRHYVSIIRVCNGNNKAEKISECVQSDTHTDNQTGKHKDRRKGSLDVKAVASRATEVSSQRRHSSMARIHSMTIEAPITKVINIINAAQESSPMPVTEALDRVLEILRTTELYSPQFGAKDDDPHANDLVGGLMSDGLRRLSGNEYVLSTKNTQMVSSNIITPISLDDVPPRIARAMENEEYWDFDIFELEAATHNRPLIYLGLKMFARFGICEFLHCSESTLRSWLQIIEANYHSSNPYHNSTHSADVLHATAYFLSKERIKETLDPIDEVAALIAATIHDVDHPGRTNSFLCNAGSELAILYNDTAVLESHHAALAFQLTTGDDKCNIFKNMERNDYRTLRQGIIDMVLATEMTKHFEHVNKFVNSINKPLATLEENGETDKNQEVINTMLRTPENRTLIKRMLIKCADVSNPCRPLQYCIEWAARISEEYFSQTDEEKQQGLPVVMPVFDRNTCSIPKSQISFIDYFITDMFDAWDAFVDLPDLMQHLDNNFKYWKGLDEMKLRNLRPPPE
How it was run: (§2)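 Human recombinant PDEs expressed in Sf9 cells, except PDE6 purified from bovine retina. Radiometric two-step method, modified from Thompson and Appleman. Five concentrations in duplicate, starting at 30 μM with 1:10 serial dilution, 1% final DMSO.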

[3] = Intrinsic clearance in human hepatocytes assessed per million cells at 1 uM measured after 90 mins by LC-MS/MS analysis; format: ADME, cell-based, Hepatocyte; settings: read-out: CLH
How it was run: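 Compound at 1 μM with hepatocytes (1 million cells/mL) in Leibovitz L-15 at 37 °C, in duplicate. Sampled at 0, 10, 20, 30, 60 and 90 min, quenched with ice-cold acetonitrile, centrifuged, and unchanged compound measured by LC−MS/MS. Included 7-ethoxycoumarin and 7-hydroxycoumarin activity controls and cell-free medium controls.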

[4] = Intrinsic clearance in human liver microsomes at 1 uM measured after 60 mins in presence NADPH by LC-MS/MS analysis; format: ADME, microsome; settings: read-out: CLH
How it was run: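 Compound at 1 μM with human liver microsomes (0.8 mg protein/mL) in Dulbecco's buffer pH 7.4, 1 mM NADPH, 37 °C, in duplicate. Sampled at 0, 5, 10, 20, 30 and 60 min, quenched with ice-cold acetonitrile, and unchanged compound measured by LC−MS/MS. No-NADPH controls; midazolam (1 μM) as phase I control.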

[5] = biological target: High affinity cGMP-specific 3',5'-cyclic phosphodiesterase 9A (Homo sapiens, UniProt O76083); experiment: Inhibition of human recombinant PDE9A2 expressed insect sf9 cells by radiometric assay; how it was run: as §2
Chain of High affinity cGMP-specific 3',5'-cyclic phosphodiesterase 9A (O76083 whole entry): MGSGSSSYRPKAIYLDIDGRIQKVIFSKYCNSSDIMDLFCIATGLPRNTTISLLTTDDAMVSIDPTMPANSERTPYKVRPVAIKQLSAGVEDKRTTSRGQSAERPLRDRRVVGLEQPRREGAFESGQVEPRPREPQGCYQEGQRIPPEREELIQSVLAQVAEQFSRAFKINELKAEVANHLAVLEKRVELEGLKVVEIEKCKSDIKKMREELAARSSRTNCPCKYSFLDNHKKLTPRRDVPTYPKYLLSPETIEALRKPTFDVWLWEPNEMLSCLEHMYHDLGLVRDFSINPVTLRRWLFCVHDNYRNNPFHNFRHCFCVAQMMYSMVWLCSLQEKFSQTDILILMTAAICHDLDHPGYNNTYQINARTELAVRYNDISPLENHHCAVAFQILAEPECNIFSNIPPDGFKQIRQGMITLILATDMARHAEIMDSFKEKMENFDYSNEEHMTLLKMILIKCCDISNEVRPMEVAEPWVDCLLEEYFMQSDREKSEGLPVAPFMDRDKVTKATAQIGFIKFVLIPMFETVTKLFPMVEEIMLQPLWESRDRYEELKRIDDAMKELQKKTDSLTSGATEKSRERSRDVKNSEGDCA

[6] = biological target: High affinity 3',5'-cyclic-AMP phosphodiesterase 7A (Homo sapiens, UniProt Q13946); experiment: Inhibition of human recombinant PDE7A expressed insect sf9 cells by radiometric assay; how it was run: as §2
Chain of High affinity 3',5'-cyclic-AMP phosphodiesterase 7A (Q13946 whole entry): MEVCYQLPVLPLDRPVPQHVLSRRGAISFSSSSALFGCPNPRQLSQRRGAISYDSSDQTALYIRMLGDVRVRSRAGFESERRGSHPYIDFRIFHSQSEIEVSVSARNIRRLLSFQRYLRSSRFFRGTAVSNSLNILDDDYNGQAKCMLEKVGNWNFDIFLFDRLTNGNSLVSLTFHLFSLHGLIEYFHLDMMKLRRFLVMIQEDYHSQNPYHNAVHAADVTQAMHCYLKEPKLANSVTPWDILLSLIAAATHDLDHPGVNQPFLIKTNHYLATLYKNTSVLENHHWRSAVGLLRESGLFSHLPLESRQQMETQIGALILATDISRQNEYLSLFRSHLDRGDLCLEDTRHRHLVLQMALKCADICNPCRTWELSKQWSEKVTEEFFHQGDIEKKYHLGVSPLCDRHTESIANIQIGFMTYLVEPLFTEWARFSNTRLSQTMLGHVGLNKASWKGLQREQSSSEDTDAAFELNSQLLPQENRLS

[7] = biological target: 3',5'-cyclic-AMP phosphodiesterase 4B (Homo sapiens, UniProt Q07343); experiment: Inhibition of human recombinant PDE4B expressed insect sf9 cells by radiometric assay; how it was run: as §2
Chain of 3',5'-cyclic-AMP phosphodiesterase 4B (Q07343 whole entry): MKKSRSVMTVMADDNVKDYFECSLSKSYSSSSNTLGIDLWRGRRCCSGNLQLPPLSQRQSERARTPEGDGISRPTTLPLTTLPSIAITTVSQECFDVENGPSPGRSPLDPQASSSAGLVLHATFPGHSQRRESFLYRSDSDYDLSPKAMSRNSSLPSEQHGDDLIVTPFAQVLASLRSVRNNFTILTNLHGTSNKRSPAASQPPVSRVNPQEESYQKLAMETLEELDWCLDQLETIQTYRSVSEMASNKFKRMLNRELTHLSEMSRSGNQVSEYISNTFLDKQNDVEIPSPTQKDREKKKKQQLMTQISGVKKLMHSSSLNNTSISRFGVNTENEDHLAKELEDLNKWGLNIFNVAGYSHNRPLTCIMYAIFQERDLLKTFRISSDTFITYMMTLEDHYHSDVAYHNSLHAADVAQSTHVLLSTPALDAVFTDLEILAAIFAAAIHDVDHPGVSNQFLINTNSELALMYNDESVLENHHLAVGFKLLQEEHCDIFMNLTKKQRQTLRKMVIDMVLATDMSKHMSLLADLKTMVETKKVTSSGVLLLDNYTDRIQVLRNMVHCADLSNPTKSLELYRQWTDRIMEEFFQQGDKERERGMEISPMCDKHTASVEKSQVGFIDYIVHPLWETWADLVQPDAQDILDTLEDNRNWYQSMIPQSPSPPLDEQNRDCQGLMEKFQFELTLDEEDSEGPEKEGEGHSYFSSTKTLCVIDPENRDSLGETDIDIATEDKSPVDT

[8] = biological target: Dual 3',5'-cyclic-AMP and -GMP phosphodiesterase 11A (Homo sapiens, UniProt Q9HCR9); experiment: Inhibition of human recombinant PDE11A4 expressed insect sf9 cells by radiometric assay; how it was run: as §2
[9] = Half life in Sprague-Dawley rat lung at 1 umol/kg, it administered as micronized powder measured up to 24 hrs post dose by electrospray LC-MS analysis; format: ADME, tissue-based; settings: inhaled or intranasal; how it was run: as §1
Lung [10] = experiment: Cmax in Sprague-Dawley rat lung at 1 umol/kg, it administered as micronized powder measured up to 24 hrs post dose by electrospray LC-MS analysis; format: ADME, tissue-based; parameters: dose 1 umol/kg; settings: in vivo, inhaled_or_intranasal; how it was run: as §1
[11] = biological target: Dual specificity calcium/calmodulin-dependent 3',5'-cyclic nucleotide phosphodiesterase 1A (Homo sapiens, UniProt P54750); experiment: Inhibition of human recombinant PDE1A expressed insect sf9 cells by radiometric assay; how it was run: as §2
Cytochrome P450 3A4 = Cytochrome P450 3A4 (Homo sapiens, UniProt P08684); experiment: Binding affinity to human liver microsomes CYP3A4 at 1 uM; format: ADME
How it was run: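 Off-target screening panel of about 400 receptors, enzymes and ion channels, run at 1 μM. Result expressed as % binding.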

[12] = biological target: cGMP-dependent 3',5'-cyclic phosphodiesterase (Homo sapiens, UniProt O00408); experiment: Inhibition of human recombinant PDE2A expressed insect sf9 cells by radiometric assay; how it was run: as §2
Chain of cGMP-dependent 3',5'-cyclic phosphodiesterase (O00408 whole entry): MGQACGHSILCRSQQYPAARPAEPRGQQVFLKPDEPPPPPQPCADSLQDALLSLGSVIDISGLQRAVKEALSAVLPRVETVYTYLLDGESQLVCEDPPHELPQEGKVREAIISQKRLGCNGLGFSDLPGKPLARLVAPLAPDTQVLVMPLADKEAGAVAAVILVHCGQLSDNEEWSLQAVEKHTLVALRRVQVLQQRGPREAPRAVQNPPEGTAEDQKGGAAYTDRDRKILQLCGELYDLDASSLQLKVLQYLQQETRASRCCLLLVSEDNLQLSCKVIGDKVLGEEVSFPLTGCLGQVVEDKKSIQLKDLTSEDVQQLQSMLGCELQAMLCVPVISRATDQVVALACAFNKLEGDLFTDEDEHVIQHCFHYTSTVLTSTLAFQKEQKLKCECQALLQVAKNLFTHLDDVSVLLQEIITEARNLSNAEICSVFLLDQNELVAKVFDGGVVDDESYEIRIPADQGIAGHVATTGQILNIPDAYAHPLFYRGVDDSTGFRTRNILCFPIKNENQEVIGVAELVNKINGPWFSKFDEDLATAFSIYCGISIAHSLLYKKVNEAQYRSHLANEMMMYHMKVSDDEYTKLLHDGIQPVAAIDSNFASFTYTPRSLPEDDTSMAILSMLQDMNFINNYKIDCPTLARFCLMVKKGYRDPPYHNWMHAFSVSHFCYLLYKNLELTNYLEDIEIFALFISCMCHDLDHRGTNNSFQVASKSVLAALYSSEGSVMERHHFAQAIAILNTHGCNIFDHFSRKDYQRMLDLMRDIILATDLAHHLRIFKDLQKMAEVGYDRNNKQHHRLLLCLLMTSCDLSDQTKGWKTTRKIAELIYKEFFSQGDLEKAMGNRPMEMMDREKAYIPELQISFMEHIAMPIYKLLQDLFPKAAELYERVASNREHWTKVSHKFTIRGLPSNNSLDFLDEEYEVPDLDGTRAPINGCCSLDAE

[13] = Inhibition of bovine retina PDE6 expressed insect sf9 cells by radiometric assay; parameters: species or system Bos taurus
[14] = biological target: Voltage-gated inwardly rectifying potassium channel KCNH2 (Homo sapiens, UniProt Q12809); experiment: Inhibition of human ERG at 1 uM
[15] = biological target: cGMP-inhibited 3',5'-cyclic phosphodiesterase 3A (Homo sapiens, UniProt Q14432); experiment: Inhibition of human recombinant PDE3A expressed insect sf9 cells by radiometric assay; how it was run: as §2
Chain of cGMP-inhibited 3',5'-cyclic phosphodiesterase 3A (Q14432 whole entry): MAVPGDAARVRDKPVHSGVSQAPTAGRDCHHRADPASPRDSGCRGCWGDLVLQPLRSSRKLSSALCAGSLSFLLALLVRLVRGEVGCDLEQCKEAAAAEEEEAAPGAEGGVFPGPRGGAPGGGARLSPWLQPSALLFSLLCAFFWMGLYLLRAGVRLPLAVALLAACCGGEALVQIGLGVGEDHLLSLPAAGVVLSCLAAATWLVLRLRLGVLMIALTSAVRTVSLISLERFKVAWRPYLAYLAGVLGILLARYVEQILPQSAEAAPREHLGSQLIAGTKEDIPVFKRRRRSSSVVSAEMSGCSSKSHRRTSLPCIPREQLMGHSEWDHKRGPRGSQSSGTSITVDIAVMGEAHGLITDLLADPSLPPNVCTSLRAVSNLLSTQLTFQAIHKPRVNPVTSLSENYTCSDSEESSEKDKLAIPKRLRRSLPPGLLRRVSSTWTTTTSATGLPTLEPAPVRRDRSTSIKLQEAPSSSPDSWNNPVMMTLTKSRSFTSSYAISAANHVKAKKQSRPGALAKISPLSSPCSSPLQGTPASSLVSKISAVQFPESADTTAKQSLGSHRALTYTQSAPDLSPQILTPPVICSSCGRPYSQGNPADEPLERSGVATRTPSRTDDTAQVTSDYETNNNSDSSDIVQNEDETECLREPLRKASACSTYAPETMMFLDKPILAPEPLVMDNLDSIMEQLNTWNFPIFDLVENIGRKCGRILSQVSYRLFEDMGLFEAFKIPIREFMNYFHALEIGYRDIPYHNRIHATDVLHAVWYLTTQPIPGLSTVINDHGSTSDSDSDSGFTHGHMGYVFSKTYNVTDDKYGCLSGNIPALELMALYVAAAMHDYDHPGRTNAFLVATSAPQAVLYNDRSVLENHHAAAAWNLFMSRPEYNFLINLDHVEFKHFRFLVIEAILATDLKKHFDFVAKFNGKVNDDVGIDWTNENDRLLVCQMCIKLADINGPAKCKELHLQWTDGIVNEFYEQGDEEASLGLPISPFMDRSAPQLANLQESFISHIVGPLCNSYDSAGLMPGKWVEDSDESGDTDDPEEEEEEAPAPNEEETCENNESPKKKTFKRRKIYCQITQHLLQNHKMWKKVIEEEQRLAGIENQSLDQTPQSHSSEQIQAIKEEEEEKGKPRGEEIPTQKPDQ

[16] = Apparent permeability across apical to basolateral side in human Caco2 cells at 10 uM after 2 hrs by LC-MS/MS analysis; format: ADME, cell-based; settings: Caco-2
Plasma [17] = experiment: AUClast in Sprague-Dawley rat plasma at 1 umol/kg, it administered as micronized powder measured up to 24 hrs post dose by electrospray LC-MS analysis; format: ADME, cell-free; settings: inhaled_or_intranasal; how it was run: as §1
[18] = Tmax in Sprague-Dawley rat plasma at 1 umol/kg, it administered as micronized powder measured up to 24 hrs post dose by electrospray LC-MS analysis; format: ADME, cell-free; settings: inhaled or intranasal; how it was run: as §1
[19] = Metabolic stability in human lung S9 fraction assessed as compound remaining at 1 uM measured after 60 mins in presence of NADPH by LC-MS/MS analysis; format: ADME; settings: read-out: Stability
[20] = biological target: cGMP-specific 3',5'-cyclic phosphodiesterase (Homo sapiens, UniProt O76074); experiment: Inhibition of human recombinant PDE5A expressed insect sf9 cells by radiometric assay; how it was run: as §2
[21] = MRTlast in Sprague-Dawley rat lung at 1 umol/kg, it administered as micronized powder measured up to 24 hrs post dose by electrospray LC-MS analysis; format: ADME, tissue-based; settings: inhaled or intranasal; how it was run: as §1
[22] = Protein binding in human plasma at 5 uM after 5 hrs by LC-MS/MS analysis; format: ADME, cell-free; settings: read-out: PPB (converted)
[23] = Tmax in Sprague-Dawley rat lung at 1 umol/kg, it administered as micronized powder measured up to 24 hrs post dose by electrospray LC-MS analysis; format: ADME, tissue-based; settings: inhaled or intranasal; how it was run: as §1
Lung [24] = experiment: Tlast in Sprague-Dawley rat lung at 1 umol/kg, it administered as micronized powder measured up to 24 hrs post dose by electrospray LC-MS analysis; format: ADME, tissue-based; settings: in vivo, inhaled_or_intranasal; how it was run: as §1
[25] = Ratio of drug uptake in Sprague-Dawley rat lung to plasma at 1 umol/kg, it administered as micronized powder measured up to 8 hrs post dose by electrospray LC-MS analysis; format: ADME; settings: other tissue, inhaled_or_intranasal
[26] = biological target: cAMP and cAMP-inhibited cGMP 3',5'-cyclic phosphodiesterase 10A (Homo sapiens, UniProt Q9Y233); experiment: Inhibition of human recombinant PDE10A2 expressed insect sf9 cells by radiometric assay; how it was run: as §2
[27] = Apparent permeability across basolateral to apical side in human Caco2 cells at 10 uM after 2 hrs by LC-MS/MS analysis; format: ADME, cell-based; settings: Caco-2
Plasma [28] = experiment: Cmax in Sprague-Dawley rat plasma at 1 umol/kg, it administered as micronized powder measured up to 24 hrs post dose by electrospray LC-MS analysis; format: ADME, cell-free; parameters: dose 1 umol/kg; settings: inhaled_or_intranasal; how it was run: as §1
[29] = Inhibition of PDE4 in human PBMC assessed as reduction in LPS-induced TNFalpha release after 18 hrs by quantitative ELISA

For `CN(C)C(=O)c1cccc(S(=O)(=O)N2CCS[C@H]2C(=O)O[C@@H](Cc2c(Cl)c[n+]([O-])cc2Cl)c2ccc(OC(F)F)c(OCC3CC3)c2)c1`, the Tlast (Plasma [1]) was 8 h, the IC50 [2] was 3.56 µM and the hepatocyte CLint at 1 µM [3] was 82.5 µL/min/1e6 cells. For the same compound, the microsomal CLint at 1 µM [4] was 287 µL/min/mg, the IC50 [5] was > 30 µM and the IC50 [6] was 0.66 µM. The IC50 [7] was 0.0278 nM, the IC50 [8] was > 30 µM and the half-life [9] was 4.39 h. It also gave a Cmax (Lung [10]) of 16.06 nmol/g, an IC50 [11] of 7.4 µM and an Activity (Cytochrome P450 3A4) of 84%. The IC50 [12] was > 30 µM, the IC50 [13] was 5.78 µM and the “inhibition (INH)” value [14] was “Not Active”. For the same compound, the IC50 [15] was 6.21 µM, the Papp A→B at 2 h, 10 µM [16] was 0.42 ×10⁻⁶ cm/s and the AUClast (Plasma [17]) was 10.38 pmol·h/g. It also gave a Tmax [18] of 4.98 min, a remaining at 1 h, 1 µM [19] of 70.2% and an IC50 [20] of 4.61 µM. For the same compound, the MRT last at 24 h [21] was 5.56 h, the fraction unbound at 5 h, 5 µM [22] was 0.0021 and the Tmax [23] was 0.25 h. The Tlast (Lung [24]) was 24 h, the Ratio [25] was 5152 and the IC50 [26] was 0.81 µM. It also gave a Papp B→A at 2 h, 10 µM [27] of 3.18 ×10⁻⁶ cm/s, a Cmax (Plasma [28]) of 9.8 pmol/g and an IC50 [29] of 0.019 nM.

Work on `CN(C)C(=O)c1cccc(S(=O)(=O)N2CCC[C@H]2C(=O)O[C@@H](Cc2c(Cl)c[n+]([O-])cc2Cl)c2ccc(OC(F)F)c(OCC3CC3)c2)c1` (relative stereo) yielded a Tlast (Plasma [1]) of 8 h, an IC50 [2] of 17 µM and a hepatocyte CLint at 1 µM [3] of 95.5 µL/min/1e6 cells. The microsomal CLint at 1 µM [4] was 591 µL/min/mg, the IC50 [5] was > 30 µM and the IC50 [6] was 3.46 µM. For the same compound, the IC50 [7] was 0.0881 nM, the IC50 [8] was > 30 µM and the half-life [9] was 5.18 h. For the same compound, the Cmax (Lung [10]) was 16.24 nmol/g, the IC50 [11] was 25.6 µM and the Activity (Cytochrome P450 3A4) was 73%. For the same compound, the IC50 [12] was > 30 µM, the IC50 [13] was > 30 µM and the “inhibition (INH)” value [14] was “Not Active”. The IC50 [15] was > 30 µM, the Papp A→B at 2 h, 10 µM [16] was 0.48 ×10⁻⁶ cm/s and the AUClast (Plasma [17]) was 33.27 pmol·h/g. For the same compound, the Tmax [18] was 4.98 min, the remaining at 1 h, 1 µM [19] was 71.1% and the IC50 [20] was 13.9 µM. For the same compound, the MRT last at 24 h [21] was 4.52 h, the fraction unbound at 5 h, 5 µM [22] was 0.0035 and the Tmax [23] was 0.083 h. It also gave a Tlast (Lung [24]) of 24 h, a Ratio [25] of 2261 and an IC50 [26] of 4.03 µM. It also gave a Papp B→A at 2 h, 10 µM [27] of 10.2 ×10⁻⁶ cm/s, a Cmax (Plasma [28]) of 20.65 pmol/g and an IC50 [29] of 0.032 nM.
